Series [1] concerns Leishmania chagasi. Nature of the series: Antileishmanial activity against promastigote form of Leishmania chagasi MCAN/BR/99/JP15 after 72 hrs. It counts as functional, organism-based, MCAN/BR/99/JP. The essentials:
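Log-phase promastigotes at 1 × 10^6 parasites/mL were grown at 26 °C in Schneider's Drosophila medium with 20% FBS, with or without a range of adduct concentrations, for 72 h. Glucantime served as the reference drug. Parasites were fixed in isotonic citric acid/NaCl/formalin solution, and growth was counted by light microscopy in a Neubauer chamber. Three independent experiments were run in triplicate.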

The test system of series [2] is Artemia salina (organism). Nature of the series: Toxicity in Artemia salina after 24 hrs. It counts as organism-based. The following applies: in vivo. In short, it runs like this:
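Brine shrimp nauplii hatched in filtered sea water over 48 h (lamp drawing hatched shrimps through a partitioned tank), exposed to compound in DMSO/sea water in tubes for 24 h under light. Dead and surviving shrimps counted; LC50 from concentration versus lethality percentage on a probit scale. Sea water plus DMSO served as control.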

Series [3] relates to Leishmania amazonensis. As to the kind of experiment: Antileishmanial activity against Leishmania amazonensis. It counts as functional, organism-based.
Where [4] appears, read: Leishmania chagasi, MCAN/BR/99/JP, 72 h, read-out: IC50.

In turn, MEGLUMINE ANTIMONATE gave an IC50 in series [1] of 1620.3 µg/mL.
As to `C=C(C#N)C(O)c1cccc([N+](=O)[O-])c1` (stereo unspecified), in series [2], the 50% lethal concentration (LC50) at 24 h worked out at 471 µM. Besides, the 50% inhibitory concentration (IC50) in series [1] (setting [4]) turned out to be 34.6 µM.
On to `C=C(C#N)C(O)c1ccc([N+](=O)[O-])cc1` (stereo unspecified), for which the LC50 at 24 h in series [2] was 180 µM. The half-maximal inhibitory concentration (IC50) worked out at 37.4 µM in series [1] (setting [4]) and 7.9 µM in series [3].
As to `C=C(C#N)C(O)c1ccncc1` (stereo unspecified), the LC50 at 24 h in series [2] amounted to 443 µM. Moreover, the IC50 in series [1] (setting [4]) stood at 30.1 µM.
For `C=C(C#N)C(O)c1ccc(Br)cc1` (stereo unspecified) the same measures were 130 µM and 25.2 µM.
For `C=C(C#N)C(O)c1ccccn1` (stereo unspecified) the same measures were 545 µM and 32 µM.
The matching figures for `C=C(C#N)C(O)c1ccccc1[N+](=O)[O-]` (stereo unspecified): 430 µM and 38.8 µM.
For the compound `C=C(C#N)C(O)c1cccnc1` (stereo unspecified), in series [2], the LC50 at 24 h turned out to be 555 µM. Also, the half-maximal inhibitory concentration (IC50) in series [1] (setting [4]) is 36.9 µM.

These data come from ChEMBL document CHEMBL1137673, “Improved synthesis of seven aromatic Baylis-Hillman adducts (BHA): evaluation against Artemia salina Leach. and Leishmania chagasi” (Eur J Med Chem, 2009).
